The source made the active and inactive calls. The calls are words filed in the database; no cut-off is given here. Side chains are listed from the residue outwards. Peptide text beside a SMILES is read from it. * marks the point of attachment. X3 = O=c1ccn([C@@H]2O[C@H](COCCOCCN*)[C@@H](O)[C@H]2O)c(=O)[nH]1; X2 = O=c1ccn([C@@H]2O[C@H](COCCN*)[C@@H](O)[C@H]2O)c(=O)[nH]1; X1 = O=c1ccn([C@@H]2O[C@H](CN*)[C@@H](O)[C@H]2O)c(=O)[nH]1; X4 = O=C(c1cc(=O)[nH]c2ccccc12)*; 4Amb = NCc1ccc(C(=O)O)cc1

The first experiment deals with T1, UDP-N-acetylglucosamine--peptide N-acetylglucosaminyltransferase 110 kDa subunit (Homo sapiens, UniProt O15294).
T1 sequence (O15294 whole entry): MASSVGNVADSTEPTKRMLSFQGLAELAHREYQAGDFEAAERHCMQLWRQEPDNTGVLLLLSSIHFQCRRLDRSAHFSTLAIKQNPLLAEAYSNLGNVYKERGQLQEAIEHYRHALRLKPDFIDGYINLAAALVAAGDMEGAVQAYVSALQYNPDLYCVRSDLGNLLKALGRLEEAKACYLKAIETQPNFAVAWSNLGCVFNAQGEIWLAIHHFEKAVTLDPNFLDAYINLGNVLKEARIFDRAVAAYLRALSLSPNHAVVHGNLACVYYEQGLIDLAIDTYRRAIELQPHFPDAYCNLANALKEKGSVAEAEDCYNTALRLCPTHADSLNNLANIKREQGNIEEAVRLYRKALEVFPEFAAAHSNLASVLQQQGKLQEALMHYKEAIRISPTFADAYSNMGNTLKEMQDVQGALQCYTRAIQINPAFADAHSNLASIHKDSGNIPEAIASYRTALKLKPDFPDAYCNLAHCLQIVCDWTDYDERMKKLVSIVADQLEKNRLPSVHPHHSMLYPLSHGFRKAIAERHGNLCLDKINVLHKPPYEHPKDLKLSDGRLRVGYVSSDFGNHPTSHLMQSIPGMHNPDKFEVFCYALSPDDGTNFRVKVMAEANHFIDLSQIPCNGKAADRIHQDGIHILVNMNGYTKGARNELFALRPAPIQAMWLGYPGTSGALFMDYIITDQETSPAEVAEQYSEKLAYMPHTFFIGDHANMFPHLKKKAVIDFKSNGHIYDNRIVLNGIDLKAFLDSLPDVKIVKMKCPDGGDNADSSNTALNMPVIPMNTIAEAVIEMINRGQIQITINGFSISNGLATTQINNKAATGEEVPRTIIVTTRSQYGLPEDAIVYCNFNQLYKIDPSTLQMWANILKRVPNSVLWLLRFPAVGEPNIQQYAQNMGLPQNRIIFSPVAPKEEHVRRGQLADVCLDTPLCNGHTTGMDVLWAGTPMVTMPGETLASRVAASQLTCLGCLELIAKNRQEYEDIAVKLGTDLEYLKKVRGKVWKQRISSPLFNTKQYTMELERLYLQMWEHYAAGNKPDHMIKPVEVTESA
Briefly: Inhibition of OGT (unknown origin) using UDP-GlcNAc as substrate measured after 2 hrs by UDP-Glo luminescence assay.
As usually defined, the IC50 is the concentration that inhibits the measured activity by half. Low readings indicate inhibition by little substance, high ones a need for much substance. As for `CC(C)[C@H](NC(=O)[C@@H](N)CS)C(=O)N[C@H](C(=O)N1CCC[C@H]1C(=O)N[C@H](C(=O)N[C@@H](CCCCNC(=O)c1ccc(CNC(=O)c2cc(=O)[nH]c3ccccc23)cc1)C(=O)N[C@H](C(=O)N[C@@H](C)C(N)=O)[C@@H](C)O)C(C)C)[C@@H](C)O` (H-CVTPVK([4Amb-X4])TA-NH2), half-maximal inhibition (IC50) required 117 µM. As to `CC(C)[C@H](NC(=O)[C@@H](N)CS)C(=O)N[C@H](C(=O)N1CCC[C@H]1C(=O)N[C@H](C(=O)N[C@@H](CCC(=O)NCCOCCOC[C@H]1O[C@@H](n2ccc(=O)[nH]c2=O)[C@H](O)[C@@H]1O)C(=O)N[C@H](C(=O)N[C@@H](C)C(N)=O)[C@@H](C)O)C(C)C)[C@@H](C)O` (H-CVTPVE(X3)TA-NH2), the 50% inhibitory concentration (IC50) stood at 493 µM. With `CC(C)[C@H](NC(=O)[C@@H](N)CS)C(=O)N[C@H](C(=O)N1CCC[C@H]1C(=O)N[C@H](C(=O)N[C@@H](CCC(=O)NCCOC[C@H]1O[C@@H](n2ccc(=O)[nH]c2=O)[C@H](O)[C@@H]1O)C(=O)N[C@H](C(=O)N[C@@H](C)C(N)=O)[C@@H](C)O)C(C)C)[C@@H](C)O` (H-CVTPVE(X2)TA-NH2), the half-maximal inhibitory concentration (IC50) was over 1000 µM.

As to `CC(C)[C@H](NC(=O)[C@@H](N)CCCNC(=N)N)C(=O)N1CCC[C@H]1C(=O)N[C@@H](CO)C(=O)N[C@@H](CCC(=O)NCCOC[C@H]1O[C@@H](n2ccc(=O)[nH]c2=O)[C@H](O)[C@@H]1O)C(=O)N[C@@H](CCC(N)=O)C(=O)N[C@@H](CO)C(N)=O` (H-RVPSE(X2)QS-NH2), the half-inhibitory concentration (IC50) is over 1000 µM. Still for that read-out and setting: the value for `CC(C)[C@H](NC(=O)[C@@H](N)CCCNC(=N)N)C(=O)N1CCC[C@H]1C(=O)N[C@@H](CO)C(=O)N[C@@H](CCC(=O)NC[C@H]1O[C@@H](n2ccc(=O)[nH]c2=O)[C@H](O)[C@@H]1O)C(=O)N[C@@H](CCC(N)=O)C(=O)N[C@@H](CO)C(N)=O` (H-RVPSE(X1)QS-NH2) was over 1000 µM; that for H-RVPSAQS-NH2 was 193 µM; that for H-CVTPVATA-NH2 was 385 µM. `CC(C)[C@H](NC(=O)[C@@H](N)CS)C(=O)N[C@H](C(=O)N1CCC[C@H]1C(=O)N[C@H](C(=O)N[C@@H](CCC(=O)NC[C@H]1O[C@@H](n2ccc(=O)[nH]c2=O)[C@H](O)[C@@H]1O)C(=O)N[C@H](C(=O)N[C@@H](C)C(N)=O)[C@@H](C)O)C(C)C)[C@@H](C)O` (H-CVTPVE(X1)TA-NH2) had an IC50 of 297 µM.

A further experiment addresses T2, UDP-N-acetylglucosamine--peptide N-acetylglucosaminyltransferase 110 kDa subunit (Homo sapiens) (UniProt O15294).
T2 sequence (whole entry): T1 sequence (O15294 whole entry)
The experiment can be described thus: Competitive inhibition of OGT (unknown origin) at 0.5 mM in presence of RBL_2_410_422 peptide by microarray analysis. The method, boiled down: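 Peptide microarray with immobilized RBL-2_410–422 as OGT acceptor; inhibitor peptide present at 0.5 mM, water in parallel control. O-GlcNAcylation followed in real time by FITC-labelled antibody binding to O-GlcNAcylated RBL-2_410–422.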
The inhibition is how much of the control response was suppressed. Consider H-KENSPCVTPVATA-OH, for which the inhibition result is “Active”.

The target of another experiment is T2, UDP-N-acetylglucosamine--peptide N-acetylglucosaminyltransferase 110 kDa subunit (Homo sapiens). Briefly: Inhibition of OGT (unknown origin) at 1 mM using UDP-GlcNAc as substrate measured after 2 hrs by UDP-Glo luminescence assay relative to control. The method, boiled down:
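Single-point OGT inhibition at 1 mM, read by UDP-Glo glycosyltransferase assay (UDP released from UDP-GlcNAc donor).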
The compound `CC(C)(C)OC(=O)CNC(=O)c1cc(=O)[nH]c2ccccc12` returned an inhibition of 90%. Turning to `O=C(NCc1ccc2c(c1)OCCO2)c1cc(=O)[nH]c2ccccc12`, the inhibition amounted to 90%. Take `CCOC(=O)CCCNC(=O)c1cc(=O)[nH]c2ccccc12`: the inhibition is 90%. Take `O=C(O)CCNC(=O)c1ccc(NC(=O)c2cc(=O)[nH]c3ccccc23)cc1`: the inhibition was 90%. Take `O=C(O)CCNC(=O)c1cc(=O)[nH]c2ccccc12`: the inhibition was found to be 90%.

Compound `CCNC(=O)CCNC(=O)c1ccc(NC(=O)c2cc(=O)[nH]c3ccccc23)cc1` came in with an inhibition of 90%.

Take `CCOC(=O)C1CCC(CNC(=O)c2cc(=O)[nH]c3ccccc23)CC1` (stereo unspecified): the inhibition amounted to 90%. In turn, `O=C(O)CCCNC(=O)c1cc(=O)[nH]c2ccccc12` yielded an inhibition of 90%. The compound `CCOC(=O)c1ccc(CNC(=O)c2cc(=O)[nH]c3ccccc23)cc1` displayed an inhibition of 90%. `O=C(O)CNC(=O)c1cc(=O)[nH]c2ccccc12` returned an inhibition of 90%. In the case of `Nc1ccc(CNC(=O)c2cc(=O)[nH]c3ccccc23)cc1`, the inhibition was 90%. The compound `NS(=O)(=O)c1ccc(CNC(=O)c2cc(O)nc3ccccc23)cc1` registered an inhibition of 90%. Still for that read-out and setting: the value for `O=C(NCc1ccccc1Cl)c1cc(O)nc2ccccc12` was 90%. Compound `O=C(NCc1ccccc1)c1cc(O)nc2ccccc12` yielded an inhibition of 90%. `O=C(O)c1cc(O)nc2ccccc12`: the inhibition came out at 90%. In turn, `COc1ccc(CNC(=O)c2cc(=O)[nH]c3ccccc23)cc1` had an inhibition of 90%. On the same count and under the same terms, the result for `CCc1nnc(NC(=O)c2cc(=O)[nH]c3ccccc23)s1` reads 90%; that for `COc1ccc(CNC(=O)c2cc(=O)[nH]c3ccccc23)cc1OC`, 90%. In turn, `O=C(NCC1CCC(C(=O)O)CC1)c1cc(=O)[nH]c2ccccc12` (stereo unspecified) came in with an inhibition of 90%. For `O=C(O)c1ccc(CNC(=O)c2cc(=O)[nH]c3ccccc23)cc1`, the inhibition stood at 90%. Still for that read-out and setting: the result for `Nc1ccccc1CNC(=O)c1cc(=O)[nH]c2ccccc12` reads 90%. In turn, `CC(C)(C)OC(=O)CCNC(=O)c1cc(=O)[nH]c2ccccc12` returned an inhibition of 90%.

The values are drawn from ChEMBL document CHEMBL4257518, “Inhibition of O-GlcNAc transferase (OGT) by peptidic hybrids” (Medchemcomm, 2018).
